This is an account of results in ChEMBL document CHEMBL1146476, “Structure-activity relationships of ring C-secotaxoids. 1. Acylative modifications” (J Nat Prod, 2004).

The subject of assay [1] is MCF7. Briefly: Cytotoxicity against human MCF7 cells after 72 hrs by SRB assay. Format: functional, cell-based. As to conditions: MCF7, 72 h. For orientation: In SRB staining, fixed cells bind dye roughly in proportion to their protein.
For assay [2], the system named is MCF7. Briefly: Cytotoxicity against human multidrug-resistant MCF7 cells after 72 hrs by SRB assay. The format is functional, cell-based. To be noted: MCF7, 72 h. In short, it runs like this:
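Monolayer cultures kept in RPMI-1640 with 5% FCS, 5% NuSerum IV, 20 mM HEPES, 2 mM L-glutamine at 37 °C, 5% CO2. Cells seeded at 800-1500/well and allowed to attach 15-18 h, then given 10 concentrations spanning 5 logs (DMSO stock diluted in RPMI-1640/10 mM HEPES) for 72 h. Fixed with cold TCA, stained with 0.4% SRB, OD 570 nm. Sigmoid-Emax nonlinear regression fit.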

A word on the IC50: it is the concentration at which inhibition is half-maximal. A lower IC50 goes with greater potency. Regarding `CC(=O)O[C@@]1([C@@H]2/C(C)=C(/O)C(=O)C3=C(C)[C@@H](OC(=O)[C@H](O)[C@H](CC(C)C)NC(=O)OC(C)(C)C)C[C@@](O)([C@H]2OC(=O)c2ccccc2)C3(C)C)CO[C@@H]1CCO`, the values for the concentration for half-maximal inhibition (IC50) in assay [1] and in assay [2] were 14 nM and 1640 nM, respectively.

As to `CC(=O)O[C@@]1([C@@H]2/C(C)=C(/OC(=O)OC(C)(C)C)C(=O)C3=C(C)[C@@H](OC(=O)[C@H](O)[C@H](CC(C)C)NC(=O)OC(C)(C)C)C[C@@](O)([C@H]2OC(=O)c2ccccc2)C3(C)C)CO[C@@H]1CCOC(=O)OC(C)(C)C`, the IC50 worked out at 51 nM in assay [1] and 736 nM in assay [2].

As to `CC(=O)OCC[C@H]1OC[C@@]1(OC(C)=O)[C@@H]1/C(C)=C(/OC(C)=O)C(=O)C2=C(C)[C@@H](OC(=O)[C@H](O)[C@H](CC(C)C)NC(=O)OC(C)(C)C)C[C@@](O)([C@H]1OC(=O)c1ccccc1)C2(C)C`, the IC50 in assay [1] amounted to 36 nM; in assay [2] it was 956 nM.

Consider `CC(=O)O[C@@]1([C@@H]2/C(C)=C(/OC(=O)[C@@H](O)[C@@H](CC(C)C)NC(=O)OC(C)(C)C)C(=O)C3=C(C)[C@@H](O)C[C@@](O)([C@H]2OC(=O)c2ccccc2)C3(C)C)CO[C@@H]1CCOC(=O)C(C)(C)C`, for which the IC50 in assay [1] and in assay [2] was over 3000 nM each time.

Regarding `CC(=O)O[C@@]1([C@@H]2/C(C)=C(/OC(=O)OCc3ccccc3)C(=O)C3=C(C)[C@@H](OC(=O)[C@H](O)[C@H](CC(C)C)NC(=O)OC(C)(C)C)C[C@@](O)([C@H]2OC(=O)c2ccccc2)C3(C)C)CO[C@@H]1CCO`, the IC50 was 53 nM in assay [1] and 1200 nM in assay [2].

Turning to `CC(=O)O/C1=C(\C)[C@@H]([C@]2(OC(C)=O)CO[C@@H]2CCO)[C@H](OC(=O)c2ccccc2)[C@]2(O)C[C@H](OC(=O)[C@H](O)[C@H](CC(C)C)NC(=O)OC(C)(C)C)C(C)=C(C1=O)C2(C)C`, the half-inhibitory concentration (IC50) worked out at 18 nM in assay [1] and 1000 nM in assay [2].

In turn, `CC(=O)O[C@H]1C(=O)[C@@]2(C)[C@H]([C@H](OC(=O)c3ccccc3)[C@]3(O)C[C@H](OC(=O)[C@H](O)[C@@H](NC(=O)c4ccccc4)c4ccccc4)C(C)=C1C3(C)C)[C@]1(OC(C)=O)CO[C@@H]1C[C@@H]2O` [PACLITAXEL] had an IC50 in assay [2] of 354 nM.
